Experimental findings from ChEMBL document CHEMBL1123648, “Synthesis, chemical reactivity, and antileukemic activity of 5-substituted 6,7-bis(hydroxymethyl)pyrrolo[1,2-c]thiazole biscarbamates and the corresponding sulfoxides and sulfones” (1987) are described below.

Test [1] is described as follows: Toxicity day survivors expressed as number of animals that survived to day five/ number of test animals under control group B at a dose of 25 mg/kg; 5 survived out of 6. Format: functional, Mus musculus.
A short description of test [2]: Percent increase in life span of test animals compared to untreated tumor-bearing control group B animals at a dose of 12.5 mg/kg. As to conditions: Mus musculus. Format: functional.
Test [3] can be described thus: Percent increase in life span of test animals compared to untreated tumor-bearing control group B animals at a dose of 25 mg/kg. As to conditions: Mus musculus. Format: functional.
Test [4] can be described thus: Toxicity day survivors expressed as number of animals that survived to day five/ number of test animals under control group B at a dose of 100 mg/kg; 1 survived out of 6. The class given is functional, Mus musculus.
The test system of test [5] is P388. The test is described as follows: Log cell population relative to cell population at the beginning of treatment compared to control group B at a dose of 25 mg/kg. Format: functional, Mus musculus.
In test [6] the test system is P388. The test is described as follows: Log cell population relative to cell population at the beginning of treatment compared to control group Bat a dose of 50 mg/kg. Format: functional, Mus musculus.
Test [7] in a line: Antileukemic activity against Murine P388 lymphocytic leukemia, body weight difference of the test animals compared to control group B animals at a dose of 50 mg/kg. Format: functional, Mus musculus. Details: unit not given here. A digest of the protocol: (§1)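 CD2F1 mice implanted intraperitoneally with ascitic fluid carrying ca. 1×10^6 P388 cells, under the NCI protocol. Dosing was intraperitoneal, starting 24 h after inoculation, then every 24 h for five doses in total. The body weight difference of treated mice is taken against untreated controls. Toxicity day survivors are the mice alive at day five out of those tested.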

Test [8] is described as follows: Antileukemic activity against Murine P388 lymphocytic leukemia, body weight difference of the test animals compared to control group B animals at a dose of 100 mg/kg. Format: functional, Mus musculus. Also noted: unit not given here. A digest of the protocol:
as §1

Test [9] can be described thus: Antileukemic activity against Murine P388 lymphocytic leukemia, body weight difference of the test animals compared to control group B animals at a dose of 25 mg/kg. Also noted: unit not given here. The class given is functional, Mus musculus. The method, boiled down: as §1
Test [10] in a line: Antileukemic activity against Murine P388 lymphocytic leukemia, body weight difference of the test animals compared to control group B animals at a dose of 12.5 mg/kg. The class given is functional, Mus musculus. Details: unit not given here. A digest of the protocol: as §1
Test [11] can be described thus: Toxicity day survivors expressed as number of animals that survived to day five/ number of test animals under control group B at a dose of 12.5 mg/kg; […] out of 6. The class given is functional, Mus musculus.
The nature of test [12]: Percent increase in life span of test animals compared to untreated tumor-bearing control group B animals at a dose of 50 mg/kg. Format: functional. As to conditions: Mus musculus.
The nature of test [13]: Toxicity day survivors expressed as number of animals that survived to day five/ number of test animals under control group B at a dose of 50 mg/kg; 5 survived out of 6. The class given is functional, Mus musculus.
Test [14] deals with P388. The test is described as follows: Log cell population relative to cell population at the beginning of treatment compared to control group B at a dose of 12.5 mg/kg. Format: functional, Mus musculus.
Test [15] in a line: Antileukemic activity against Murine P388 lymphocytic leukemia, body weight difference of the test animals compared to control group C animals at a dose of 50 mg/kg. Format: functional, Mus musculus. Details: unit not given here. A digest of the protocol:
as §1

A short description of test [16]: Antileukemic activity against Murine P388 lymphocytic leukemia, body weight difference of the test animals compared to control group C animals at a dose of 200 mg/kg. The class given is functional, Mus musculus. A digest of the protocol:
as §1

Test [17] is described as follows: Percent increase in life span of test animals compared to untreated tumor-bearing control group C animals at a dose of 25 mg/kg. The class given is functional. As to conditions: Mus musculus.
Test [18] deals with P388. The test is described as follows: Log cell population relative to cell population at the beginning of treatment compared to control group C at a dose of 25 mg/kg. The class given is functional, Mus musculus.
The nature of test [19]: Toxicity day survivors expressed as number of animals that survived to day five/ number of test animals under control group C at a dose of 100 mg/kg; 6 survived out of 6. Format: functional, Mus musculus.
Test [20] is described as follows: Antileukemic activity against Murine P388 lymphocytic leukemia, body weight difference of the test animals compared to control group C animals at a dose of 25 mg/kg. Format: functional, Mus musculus. The method, boiled down:
as §1

Test [21] is described as follows: Percent increase in life span of test animals compared to untreated tumor-bearing control group C animals at a dose of 50 mg/kg. Format: functional. As to conditions: Mus musculus.
Test [22] in a line: Toxicity day survivors expressed as number of animals that survived to day five/ number of test animals under control group C at a dose of 50 mg/kg; 6 survived out of 6. Format: functional, Mus musculus.
Test [23] concerns P388. The test is described as follows: Log cell population relative to cell population at the beginning of treatment compared to control group C at a dose of 50 mg/kg. The class given is functional, Mus musculus.
The nature of test [24]: Antileukemic activity against Murine P388 lymphocytic leukemia, body weight difference of the test animals compared to control group C animals at a dose of 100 mg/kg. Format: functional, Mus musculus. Also noted: unit not given here. The method, boiled down:
as §1

Test [25] can be described thus: Toxicity day survivors expressed as number of animals that survived to day five/ number of test animals under control group C at a dose of 25 mg/kg; 6 survived out of 6. The class given is functional, Mus musculus.
Test [26] can be described thus: Toxicity day survivors expressed as number of animals that survived to day five/ number of test animals under control group C at a dose of 200 mg/kg; 6 survived out of 6. The class given is functional, Mus musculus.
Test [27] can be described thus: Antileukemic activity against Murine P388 lymphocytic leukemia, body weight difference of the test animals compared to control group A animals at a dose of 25 mg/kg. The class given is functional, Mus musculus. Details: unit not given here. A digest of the protocol:
as §1

Test [28] is described as follows: Antileukemic activity against Murine P388 lymphocytic leukemia, body weight difference of the test animals compared to control group A animals at a dose of 400 mg/kg. The class given is functional, Mus musculus. The method, boiled down:
as §1

Test [29] can be described thus: Toxicity day survivors expressed as number of animals that survived to day five/ number of test animals under control group A at a dose of 50 mg/kg; 6 survived out of 6. Format: functional, Mus musculus.
A short description of test [30]: Antileukemic activity against Murine P388 lymphocytic leukemia, body weight difference of the test animals compared to control group A animals at a dose of 200 mg/kg. The class given is functional, Mus musculus. The method, boiled down:
as §1

Test [31] in a line: Antileukemic activity against Murine P388 lymphocytic leukemia, body weight difference of the test animals compared to control group A animals at a dose of 100 mg/kg. The class given is functional, Mus musculus. Also noted: unit not given here. A digest of the protocol: as §1
Test [32] is described as follows: Toxicity day survivors expressed as number of animals that survived to day five/ number of test animals under control group A at a dose of 100 mg/kg; 6 survived out of 6. Format: functional, Mus musculus.
Test [33] can be described thus: Toxicity day survivors expressed as number of animals that survived to day five/ number of test animals under control group A at a dose of 400 mg/kg; 3 survived out of 6. Format: functional, Mus musculus.
The nature of test [34]: Percent increase in life span of test animals compared to untreated tumor-bearing control group A animals at a dose of 200 mg/kg. The class given is functional. As to conditions: Mus musculus.
Test [35] is described as follows: Toxicity day survivors expressed as number of animals that survived to day five/ number of test animals under control group A at a dose of 200 mg/kg; 6 survived out of 6. The class given is functional, Mus musculus.
Test [36] can be described thus: Toxicity day survivors expressed as number of animals that survived to day five/ number of test animals under control group A at a dose of 25 mg/kg; 6 survived out of 6. Format: functional, Mus musculus.
Test [37] can be described thus: Antileukemic activity against Murine P388 lymphocytic leukemia, body weight difference of the test animals compared to control group A animals at a dose of 50 mg/kg. The class given is functional, Mus musculus. Details: unit not given here. The method, boiled down: as §1

For the compound `CC(C)NC(=O)OCc1cn2c(c1COC(=O)NC(C)C)CCC2`, the TDS was found to be 5 in test [1], 1 in [4], 5 in [11] and 5 in test [13]. In addition, the ILS at 12.5 mg/kg in test [2] was 20%. Besides, in test [3], the ILS at 25 mg/kg amounted to 28%. For the same compound, the KE is reported as -0.46 with P388 [5], -0.69 in the test on P388 [6] and -1.23 with P388 [14]. For the same compound, the BWD is recorded as -4.4 in test [7], -3.6 in test [8], -4.5 in test [9] and -0.9 in test [10]. Also, in [12], the ILS at 50 mg/kg was found to be 26%.
Regarding `CNC(=O)OCc1c(COC(=O)NC)c2n(c1C)CSC2`, the BWD is recorded as -1.7 in [15], -1.9 in [16], -1 in test [20] and -2.2 in test [24]. Also, in [17], the ILS at 25 mg/kg turned out to be 26%. In addition, the KE with P388 [18] is listed as -0.03; in the test on P388 [23] it was 0. Also, the TDS in test [19], in test [22], in test [25] and in [26] was 6 in each case. The ILS at 50 mg/kg in test [21] turned out to be 32%.
With `CC(C)NC(=O)OCc1c(COC(=O)NC(C)C)c(-c2ccc(Cl)c(Cl)c2)n2c1C[S+]([O-])C2` (configuration not stated), the BWD in [27] is -0.9; in [28], -3.4; in test [30], -3.1; in test [31] it was -2.9; in [37] it was -1.9. For the same compound, the TDS in [29] was 6; in test [32] it was 6; in test [33], 3; in test [35] it was 6; in test [36], 6. In addition, the ILS at 200 mg/kg in test [34] is -11%.
